The record followed here is ChEMBL document CHEMBL5528013 (Eur J Med Chem, 2024).

Data set [1] relates to MOLM-14. Description: Antiproliferative activity against human MOLM-14 cells harboring FLT3-D835Y mutant assessed as inhibition of cell growth incubated for 72 hrs by resazurin dye based assay. The data set is classed as functional. The note with it: MOLM-14, 72 h. A digest of the protocol:
(§1)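 Logarithmic-phase cells were seeded at 5000 per well and treated 24 h later, in triplicate, with various concentrations for 72 h. MOLM14 lines were grown in RPMI with 10 % FBS, and other lines per provider instructions, all at 37 °C and 5 % CO2. Resazurin was then added for 4–6 h and fluorescence read. GI50 was taken from percent growth versus DMSO control, fitted with a variable-slope normalized-response model; at least three runs.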

For data set [2], the system named is MOLM-14. Format: functional, cell-based. The note with it: Homo sapiens, MOLM-14, 72 h.
The test system of data set [3] is K562. Description: Antiproliferative activity against human K562 cells assessed as inhibition of cell growth incubated for 72 hrs by resazurin dye based assay. As to conditions: K562, 72 h. Format: functional. The method in brief:
as §1

Data set [4] relates to MDA-MB-231. The experiment in a line: Antiproliferative activity against human MDA-MB-231 cells lacking FLT3 activating mutations assessed as inhibition of cell growth incubated for 72 hrs by resazurin dye based assay. The data set is classed as functional. As to conditions: MDA-MB-231, 72 h. The method in brief: as §1
(In general: The colour change of resazurin is a common sign of viable cells or microbes.)

Data set [5] can be described thus: Cytotoxicity against HEK293 cells lacking FLT3 activating mutations assessed as inhibition of cell growth incubated for 72 hrs by resazurin dye based assay. The note with it: human. The data set is classed as toxicity. The method in brief: as §1
Data set [6] addresses T1, Receptor-type tyrosine-protein kinase FLT3 (Homo sapiens, UniProt P36888).
T1 sequence (P36888 whole entry): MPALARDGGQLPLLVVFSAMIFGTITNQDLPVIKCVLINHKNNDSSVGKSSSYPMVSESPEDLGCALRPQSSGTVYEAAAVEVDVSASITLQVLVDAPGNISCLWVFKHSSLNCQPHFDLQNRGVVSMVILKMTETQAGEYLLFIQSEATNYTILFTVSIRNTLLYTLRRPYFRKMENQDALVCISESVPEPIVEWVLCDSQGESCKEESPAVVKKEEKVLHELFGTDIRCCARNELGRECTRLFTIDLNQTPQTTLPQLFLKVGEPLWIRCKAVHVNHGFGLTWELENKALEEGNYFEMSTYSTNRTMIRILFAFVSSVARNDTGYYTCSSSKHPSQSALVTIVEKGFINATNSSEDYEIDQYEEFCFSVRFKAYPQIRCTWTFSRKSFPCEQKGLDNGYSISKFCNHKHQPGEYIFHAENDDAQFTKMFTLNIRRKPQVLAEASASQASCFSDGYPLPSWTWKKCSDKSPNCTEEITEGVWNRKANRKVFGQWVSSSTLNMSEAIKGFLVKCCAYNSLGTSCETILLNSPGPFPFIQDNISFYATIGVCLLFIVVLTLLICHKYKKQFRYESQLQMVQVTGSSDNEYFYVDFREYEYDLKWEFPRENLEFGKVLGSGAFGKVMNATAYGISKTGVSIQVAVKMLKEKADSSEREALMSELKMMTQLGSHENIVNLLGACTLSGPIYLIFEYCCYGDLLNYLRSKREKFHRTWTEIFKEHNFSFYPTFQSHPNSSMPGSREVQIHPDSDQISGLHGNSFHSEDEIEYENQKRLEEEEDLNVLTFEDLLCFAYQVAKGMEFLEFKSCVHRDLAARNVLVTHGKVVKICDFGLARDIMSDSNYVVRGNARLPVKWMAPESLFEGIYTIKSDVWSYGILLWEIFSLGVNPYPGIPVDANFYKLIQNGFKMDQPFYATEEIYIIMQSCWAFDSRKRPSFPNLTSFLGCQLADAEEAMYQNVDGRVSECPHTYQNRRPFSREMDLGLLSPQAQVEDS
The experiment in a line: Inhibition of FLT3 (unknown origin) by bioluminescent ADP-Glo assay. In general terms: In ADP-Glo the light output rises with the ADP produced.

Data set [7] concerns MOLM-14. Description: Antiproliferative activity against human MOLM-14 cells assessed as inhibition of cell growth incubated for 72 hrs by resazurin dye based assay. As to conditions: MOLM-14, 72 h. The data set is classed as functional. A digest of the protocol:
as §1

Data set [8] has as its system MOLM-14. Description: Inhibition of ERK phosphorylation in human MOLM-14 cells at 1 times IC50 incubated for 2 hrs by Western blot analysis. The data set is classed as cell-based.
For data set [9], the system named is MOLM-14. Description: Inhibition of ERK phosphorylation in human MOLM-14 cells at 10 times IC50 incubated for 2 hrs by Western blot analysis relative to control. The data set is classed as cell-based. (In western blotting, separated proteins are transferred to a membrane and probed.)
The test system of data set [10] is MOLM-14. The experiment in a line: Inhibition of ERK phosphorylation in human MOLM-14 cells harboring FLT3 D835Y mutant at 1 times IC50 incubated for 2 hrs by Western blot analysis. Format: cell-based.
In data set [11] the test system is MOLM-14. Format: cell-based. As to conditions: Homo sapiens, time 2.0 hrs.
Data set [12] concerns MOLM-14. The experiment in a line: Inhibition of ERK phosphorylation in human MOLM-14 cells harboring FLT3 D835Y mutant at 10 times IC50 incubated for 2 hrs by Western blot analysis relative to control. The data set is classed as cell-based.
Data set [13] has as its target High affinity nerve growth factor receptor (Homo sapiens) (UniProt P04629). The experiment in a line: Inhibition of TRKA (unknown origin) at 4.5 nM incubated for 1 hr by KINOMEscan analysis relative to control. The method in brief:
(§2)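 Competition binding panel: DNA-tagged kinases combined with beads carrying immobilized biotinylated ligand and test compound in binding buffer (20 % SeaBlock, 0.17x PBS, 0.05 % Tween 20, 6 mM DTT). Compound diluted from 100x DMSO stocks. Incubated 1 h at room temperature with shaking, then washed. Bound kinase eluted with non-biotinylated ligand for 30 min. Kinase in eluate quantified by qPCR.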

In data set [14] the target is Mast/stem cell growth factor receptor Kit (Homo sapiens, UniProt P10721). Description: Binding affinity to KIT (unknown origin) at 4.5 nM incubated for 1 hr by KINOMEscan analysis. The note with it: 0.0045 µM. The method in brief: as §2
Data set [15] addresses Receptor-type tyrosine-protein kinase FLT3 (Homo sapiens) (UniProt P36888). The note with it: dose 4.5 nM, time 1.0 hrs.

SMILES strings stand for the structures. Activity calls are given as the source filed them. The calls are words filed in the database; no cut-off is given here.

Chain of High affinity nerve growth factor receptor (Homo sapiens) (P04629 33-796 limits assumed): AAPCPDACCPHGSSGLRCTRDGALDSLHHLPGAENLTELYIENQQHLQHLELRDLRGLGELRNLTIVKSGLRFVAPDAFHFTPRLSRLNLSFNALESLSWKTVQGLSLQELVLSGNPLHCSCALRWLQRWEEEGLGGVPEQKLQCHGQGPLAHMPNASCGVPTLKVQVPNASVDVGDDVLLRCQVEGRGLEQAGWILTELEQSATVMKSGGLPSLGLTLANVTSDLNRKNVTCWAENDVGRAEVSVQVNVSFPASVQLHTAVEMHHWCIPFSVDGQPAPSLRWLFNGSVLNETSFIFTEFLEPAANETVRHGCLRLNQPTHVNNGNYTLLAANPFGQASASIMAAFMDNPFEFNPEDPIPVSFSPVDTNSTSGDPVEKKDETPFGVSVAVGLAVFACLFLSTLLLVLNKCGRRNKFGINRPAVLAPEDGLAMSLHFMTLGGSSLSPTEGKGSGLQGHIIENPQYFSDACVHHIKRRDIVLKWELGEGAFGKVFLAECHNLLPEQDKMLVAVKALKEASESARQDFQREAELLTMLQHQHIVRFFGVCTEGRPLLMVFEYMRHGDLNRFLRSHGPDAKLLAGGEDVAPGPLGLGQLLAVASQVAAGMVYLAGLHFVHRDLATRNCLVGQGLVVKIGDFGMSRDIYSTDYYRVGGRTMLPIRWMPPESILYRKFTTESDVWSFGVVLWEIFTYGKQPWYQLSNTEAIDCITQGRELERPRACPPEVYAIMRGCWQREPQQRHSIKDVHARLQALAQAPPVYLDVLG
Chain of Mast/stem cell growth factor receptor Kit (P10721 whole entry): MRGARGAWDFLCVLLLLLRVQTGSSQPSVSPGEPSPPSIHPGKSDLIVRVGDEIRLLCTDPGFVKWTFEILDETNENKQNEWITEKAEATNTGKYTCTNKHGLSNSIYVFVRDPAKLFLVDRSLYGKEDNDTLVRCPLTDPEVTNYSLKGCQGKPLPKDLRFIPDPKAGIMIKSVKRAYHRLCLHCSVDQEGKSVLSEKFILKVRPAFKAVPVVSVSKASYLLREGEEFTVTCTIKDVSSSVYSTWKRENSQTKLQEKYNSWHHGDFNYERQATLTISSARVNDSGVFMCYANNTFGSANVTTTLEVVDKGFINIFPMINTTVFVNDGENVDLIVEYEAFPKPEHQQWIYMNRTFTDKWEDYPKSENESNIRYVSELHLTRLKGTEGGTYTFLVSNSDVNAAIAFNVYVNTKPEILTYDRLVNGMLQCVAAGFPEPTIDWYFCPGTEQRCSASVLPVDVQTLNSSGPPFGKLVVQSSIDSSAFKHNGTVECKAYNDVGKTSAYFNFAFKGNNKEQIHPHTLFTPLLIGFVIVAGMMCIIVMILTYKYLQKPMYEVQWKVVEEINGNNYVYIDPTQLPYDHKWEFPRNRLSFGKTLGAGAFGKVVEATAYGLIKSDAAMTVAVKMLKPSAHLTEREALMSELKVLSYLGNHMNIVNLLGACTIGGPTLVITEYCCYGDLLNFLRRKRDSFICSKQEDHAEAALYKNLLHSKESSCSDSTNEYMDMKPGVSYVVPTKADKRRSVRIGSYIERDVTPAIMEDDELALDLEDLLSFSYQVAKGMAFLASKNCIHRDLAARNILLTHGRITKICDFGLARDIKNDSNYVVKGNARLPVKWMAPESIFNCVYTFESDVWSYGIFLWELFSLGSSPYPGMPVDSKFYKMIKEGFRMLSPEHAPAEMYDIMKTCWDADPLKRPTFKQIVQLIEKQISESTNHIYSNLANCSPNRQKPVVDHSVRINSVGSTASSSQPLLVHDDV

As a reminder, the IC50 is the concentration at which inhibition is half-maximal. Take `COc1cc(Nc2cccc(-c3cnc4cc(-c5ccc(S(C)(=O)=O)cc5)ccn34)n2)cc(OC)c1OC`: the IC50 is 43.9 nM in [1]; 130 nM in [2]; over 1000 nM in [3]; over 1000 nM in data set [4]; 94.6 nM in [6]. The IC50 at 72 h in data set [5] is over 1000 nM.
The inhibition is the share of the control response that was lost under treatment. Take `Cn1cc(-c2ccn3c(-c4cccc(Nc5ccc(S(C)(=O)=O)cc5)n4)cnc3c2)cn1`: the IC50 is 4.55 nM in data set [7]; 3.16 nM in data set [1]; 8.34 nM in data set [2]; over 1000 nM in data set [3]; over 1000 nM in data set [4]; 7.94 nM in [6]. Also, in [5], the IC50 at 72 h is over 1000 nM. The inhibition result in [8], in data set [10] and in [11] was “Active” throughout. The inhibition was 100% in [9], 100% in data set [12], over 65% in data set [13] and over 65% in data set [15]. Also, in data set [14], the “inhibition (INH)” value is listed as “Not Active”.
As for `Cn1cc(-c2ccn3c(-c4cccc(Nc5cccc(C(C)(C)C)c5)n4)cnc3c2)cn1`, the IC50 in data set [7] was 154 nM; in data set [1], 265 nM; in data set [2], 412 nM; in data set [3] it was over 1000 nM; in [4], over 1000 nM; in data set [6] it was 288 nM. In addition, the 50% inhibitory concentration (IC50) at 72 h in data set [5] was 993 nM.
For the compound `COc1ccc(Nc2cccc(-c3cnc4cc(-c5cnn(C)c5)ccn34)n2)cc1OC`, the IC50 was 2.49 nM in [7]; 4.64 nM in data set [1]; 14 nM in data set [2]; 969 nM in [3]; over 1000 nM in data set [4]; 6.63 nM in [6]. Moreover, the IC50 at 72 h in data set [5] was over 1000 nM.
